The values below come from ChEMBL document CHEMBL3621107, “Ring fusion strategy for synthesis and lead optimization of sulfur-substituted anthra[1,2-c][1,2,5]thiadiazole-6,11-dione derivatives as promising scaffold of antitumor agents” (Eur J Med Chem, 2015).

One data set relates to DU-145. Kind of data set: Cytotoxicity against human DU145 cells after 72 hrs by MTT assay. The format is functional, cell-based. As to conditions: DU-145, 72 h. A digest of the protocol:
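DU-145 cells grown in RPMI-1640 with 5% heat-inactivated fetal calf serum at 37 °C, 5% CO2. About 2×10^3 cells per well were seeded and incubated for 24 h. Compounds were dissolved in DMSO freshly and diluted into medium (vehicle 0.1% DMSO), then cells were exposed for 72 h. MTT was added for 3 h at 37 °C and absorbance read at 570 nm.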
A general note: Tetrazolium assays rely on reduction of a dye to a coloured formazan, in cell work by metabolically active cells.

Another data set deals with PC-3. Kind of data set: Cytotoxicity against human PC3 cells after 48 hrs by SRB assay. Type of data set: functional, cell-based. To be noted: PC-3, 48 h. In outline: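 Second-stage NCI-60 panel run by the NCI Developmental Therapeutics Program, covering nine tumour subpanels. Five concentrations were tested: 0.01, 0.1, 1, 10 and 100 μM. Percentage growth at each level was plotted against log10 drug concentration. GI50, TGI and LC50 were read from these dose-response curves. Subpanel MID values were divided into the full-panel MID to give selectivity ratios.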
A general note: The SRB assay estimates cell density from bound dye.

Data set [1] is described as follows: Cytotoxicity against human WPMY-1cells assessed as survival rate after 72 hrs by MTT assay. The format is cell-based. As to conditions: wpmy-1, 72 h. A digest of the protocol: (§1)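 About 2×10^3 cells/well preincubated 24 h at 37 °C, 5% CO2. Compound freshly dissolved in DMSO, diluted into complete medium and added at various concentrations (vehicle 0.1% DMSO) for 72 h. MTT added for 3 h at 37 °C, absorbance read at 570 nm, survival rate derived.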

Data set [2] is described as follows: Cytotoxicity against human RWPE1 cells assessed as survival rate after 72 hrs by MTT assay. Type of data set: cell-based, RWPE-1. As to conditions: rwpe-1, 72 h. In outline:
as §1

Data set [3] can be described thus: Cytotoxicity against human SV-HUC1 cells assessed as survival rate after 72 hrs by MTT assay. Type of data set: cell-based. As to conditions: sv-huc1, 72 h. A digest of the protocol: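 SV-HUC-1 cells grown in Ham's F-12K with 5% heat-inactivated fetal calf serum, 37 °C, 5% CO2. About 2×10^3 cells/well plated for 24 h, then a range of compound concentrations (DMSO stock diluted into medium; vehicle 0.1% DMSO) for 72 h. MTT added for 3 h at 37 °C; absorbance 570 nm.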

With `Cc1ccc(Sc2cc3c(c4nsnc24)C(=O)c2ccccc2C3=O)cc1`, the IC50 with DU-145 and with PC-3 was greater than 15 µM in each case.

`O=C1c2ccccc2C(=O)c2c1cc(Sc1ccc(F)cc1)c1nsnc21`: the IC50 in the data set with DU-145 came to 11.1 µM; in the data set with PC-3 it was 6.7 µM.

Take `CC(C)c1ccc(Sc2cc3c(c4nsnc24)C(=O)c2ccccc2C3=O)cc1`: the 50% inhibitory concentration (IC50) in the data set with DU-145 is 13.8 µM; with PC-3, greater than 15 µM.

`COc1ccccc1Sc1cc2c(c3nsnc13)C(=O)c1ccccc1C2=O`: the values for the IC50 with DU-145 and with PC-3 were 12.9 µM and greater than 15 µM, respectively.

Consider `Cc1ccc(Sc2cc3c(c4nsnc24)C(=O)c2ccccc2C3=O)cc1C`, for which the IC50 in the data set on DU-145 is 14.1 µM; in the data set on PC-3, greater than 15 µM.

Turning to `CCCSc1cc2c(c3nsnc13)C(=O)c1ccccc1C2=O`, the IC50 in the data set with DU-145 turned out to be 2.55 µM; in the data set on PC-3, 5.39 µM.

Consider `O=C1c2ccccc2C(=O)c2c1cc(Sc1cccc(F)c1)c1nsnc21`, for which the IC50 in the data set with DU-145 turned out to be 12.7 µM; in the data set with PC-3, 8.82 µM.

In the case of `COc1cccc2c1C(=O)c1c(O)c3c(c(O)c1C2=O)C[C@@](O)(C(=O)CO)C[C@@H]3O[C@H]1C[C@H](N)[C@H](O)[C@H](C)O1` [DOXORUBICIN], the Activity result in data set [1], in data set [2] and in data set [3] was “Toxic” in each case.

For `CCc1ccccc1Sc1cc2c(c3nsnc13)C(=O)c1ccccc1C2=O`, the IC50 in the data set with DU-145 and in the data set with PC-3 was greater than 15 µM in each case.

Consider `O=C1c2ccccc2C(=O)c2c1cc(Sc1cccc(Br)c1)c1nsnc21`, for which the IC50 in the data set on DU-145 stood at 10.7 µM; with PC-3 it was 12.4 µM.

Take `Cc1cccc(Sc2cc3c(c4nsnc24)C(=O)c2ccccc2C3=O)c1`: the IC50 with DU-145 and with PC-3 was greater than 15 µM in each case.

Take `O=C1c2ccccc2C(=O)c2c1cc(SCCc1ccccc1)c1nsnc21`: the IC50 with DU-145 was 9.65 µM; in the data set on PC-3 it was greater than 15 µM.

`CC(C)(C)c1ccc(CSc2cc3c(c4nsnc24)C(=O)c2ccccc2C3=O)cc1`: the values for the IC50 in the data set with DU-145 and in the data set with PC-3 were 3.66 µM and 9.5 µM, respectively.

`O=C1c2ccccc2C(=O)c2c1cc(Sc1cc(Cl)c(Cl)cc1Cl)c1nsnc21`: the IC50 in the data set on DU-145 and with PC-3 was greater than 15 µM in each case.

For `CC(C)c1ccccc1Sc1cc2c(c3nsnc13)C(=O)c1ccccc1C2=O`, the IC50 in the data set on DU-145 is 14.6 µM; with PC-3 it was greater than 15 µM.

With `O=C1c2ccccc2C(=O)c2c1cc(Sc1ccccc1Cl)c1nsnc21`, the IC50 in the data set on DU-145 and with PC-3 was greater than 15 µM throughout.

`O=C1c2ccccc2C(=O)c2c1cc(Sc1ccccc1F)c1nsnc21`: the IC50 with DU-145 is 7.64 µM; in the data set on PC-3 it was greater than 15 µM.

In the case of `O=C1c2ccccc2C(=O)c2c1cc(SCc1ccccc1Cl)c1nsnc21`, the IC50 stood at 6.38 µM in the data set with DU-145 and 5.48 µM in the data set on PC-3.

Regarding `CCc1ccc(Sc2cc3c(c4nsnc24)C(=O)c2ccccc2C3=O)cc1`, the results for the IC50 with DU-145 and with PC-3 were 2.52 µM and 7.5 µM, respectively.

As for `O=C1c2ccccc2C(=O)c2c1cc(Sc1ccc(Br)cc1)c1nsnc21`, the values for the IC50 with DU-145 and in the data set with PC-3 were 13.3 µM and greater than 15 µM, respectively.

On to `Cc1ccc(C)c(Sc2cc3c(c4nsnc24)C(=O)c2ccccc2C3=O)c1`, for which the IC50 with DU-145 came to 12 µM; with PC-3 it was 7.44 µM.

Consider `CC(C)(C)c1ccc(Sc2cc3c(c4nsnc24)C(=O)c2ccccc2C3=O)cc1`, for which the values for the IC50 with DU-145 and in the data set with PC-3 were 8.38 µM and greater than 15 µM, respectively.

One may read the IC50 as the concentration that gives 50% inhibition. A lower IC50 goes with greater potency.
